Results as given in ChEMBL document CHEMBL1152439, “Calcitriol derivatives with two different side chains at C-20. V. Potent inhibitors of mammary carcinogenesis and inducers of leukemia differentiation” (J Med Chem, 2009).
Calls of active or inactive are those of the source. The rule behind the calls is not given here.

Legend:
[1] = Antiproliferative activity against human MCF10CA1a after 3 days by [3H]thymidine uptake assay; type: functional
NB-4 [2] = assay: Induction of cell differentiation in human NB4 cells assessed as induction of induction of cell surface marker CD14 expression at 1 nM after 48 hrs; type: functional, cell-based
In short: (§1)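 NB4 human promyelocytic leukemia cells kept in log-phase suspension in RPMI 1640 with 10% […] iron-supplemented bovine calf serum, 37 °C, 5% CO₂. Exposed to compounds at 1 nM for 48 h; 1 × 10⁶ cells washed twice in PBS, then labelled with MY4-RD1 and Mo1-FITC antibodies to measure surface CD14 and CD11b expression.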

NB-4 [3] = assay: Induction of cell differentiation in human NB4 cells assessed as induction of induction of cell surface marker CD11b expression at 1 nM after 48 hrs; type: functional, cell-based; in short: as §1

| SMILES | IC50 [1] | Activity (NB-4 [2]; tested as the 2H-labelled form) | Activity (NB-4 [3]; tested as the 2H-labelled form) | also measured |
| --- | --- | --- | --- | --- |
| [2H]C([2H])([2H])C(O)(CCC[C@@H](C/C=C\C(O)(C(F)(F)F)C(F)(F)F)[C@H]1CC[C@H]2/C(=C/C=C3/C[C@@H](O)C[C@H](F)C3=C)CCC[C@]12C)C([2H])([2H])[2H] | > 10 nM | – | – | – |
| C=C1/C(=C\C=C2/CCC[C@]3(C)[C@@H]([C@H](C)CCCC(C)(C)O)CC[C@@H]23)C[C@@H](O)C[C@@H]1O | – | – | – | Activity (NB-4 [2]): Active; Activity (NB-4 [3]): Active |
| [2H]C([2H])([2H])C(O)(CCC[C@H](CC#CC(O)(C(F)(F)F)C(F)(F)F)[C@H]1CC[C@H]2/C(=C/C=C3/C[C@@H](O)C[C@H](F)C3=C)CCC[C@]12C)C([2H])([2H])[2H] | 1.6 nM | – | – | – |
| [2H]C([2H])([2H])C(O)(CCC[C@H](C/C=C\C(O)(C(F)(F)F)C(F)(F)F)[C@H]1CC[C@H]2/C(=C/C=C3C[C@@H](O)C[C@H](O)C3)CCC[C@]12C)C([2H])([2H])[2H] | 0.43 nM | – | – | – |
| C=C1/C(=C\C=C2/CCC[C@]3(C)[C@@H]([C@H](CC#CC(O)(C(F)(F)F)C(F)(F)F)CCCC(C)(C)O)CC[C@@H]23)C[C@@H](O)C[C@@H]1O | – | Active | Active | – |
| CC(C)(O)CCC[C@H](C/C=C\C(O)(C(F)(F)F)C(F)(F)F)[C@H]1CC[C@H]2/C(=C/C=C3C[C@@H](O)C[C@H](O)C3)CCC[C@]12C | – | Active | Active | – |
| [2H]C([2H])([2H])C(O)(CCC[C@H](C/C=C\C(O)(C(F)(F)F)C(F)(F)F)[C@H]1CC[C@H]2/C(=C/C=C3/C[C@@H](O)C[C@H](F)C3=C)CCC[C@]12C)C([2H])([2H])[2H] | 6.9 nM | – | – | – |
| [2H]C([2H])([2H])C(O)(CCC[C@@H](CC#CC(O)(C(F)(F)F)C(F)(F)F)[C@H]1CC[C@H]2/C(=C/C=C3/C[C@@H](O)C[C@H](F)C3=C)CCC[C@]12C)C([2H])([2H])[2H] | 0.56 nM | – | – | – |
| [2H]C([2H])([2H])C(O)(CCC[C@@H](C/C=C\C(O)(C(F)(F)F)C(F)(F)F)[C@H]1CC[C@H]2/C(=C/C=C3/C[C@@H](O)C[C@H](O)C3=C)CCC[C@]12C)C([2H])([2H])[2H] | 1.6 nM | – | – | – |
| [2H]C([2H])([2H])C(O)(CCC[C@H](CC#CC(O)(C(F)(F)F)C(F)(F)F)[C@H]1CC[C@H]2/C(=C/C=C3/C[C@@H](O)C[C@H](O)C3=C)CCC[C@]12C)C([2H])([2H])[2H] | 0.053 nM | – | – | – |
| C=C1/C(=C\C=C2/CCC[C@]3(C)[C@@H]([C@@H](CC#CC(O)(C(F)(F)F)C(F)(F)F)CCCC(C)(C)O)CC[C@@H]23)C[C@@H](O)C[C@@H]1F | – | Active | Active | – |
| C=C1/C(=C\C=C2/CCC[C@]3(C)[C@@H]([C@@H](C/C=C\C(O)(C(F)(F)F)C(F)(F)F)CCCC(C)(C)O)CC[C@@H]23)C[C@@H](O)C[C@@H]1O | – | Active | Active | – |
| C=C1/C(=C\C=C2/CCC[C@]3(C)[C@@H]([C@@H](CC#CC(O)(C(F)(F)F)C(F)(F)F)CCCC(C)(C)O)CC[C@@H]23)C[C@@H](O)C[C@@H]1O | – | Active | Active | – |
| [2H]C([2H])([2H])C(O)(CCC[C@H](CC#CC(O)(C(F)(F)F)C(F)(F)F)[C@H]1CC[C@H]2/C(=C/C=C3C[C@@H](O)C[C@H](O)C3)CCC[C@]12C)C([2H])([2H])[2H] | 0.19 nM | – | – | – |
| CC(C)(O)CCC[C@@H](CC#CC(O)(C(F)(F)F)C(F)(F)F)[C@H]1CC[C@H]2/C(=C/C=C3C[C@@H](O)C[C@H](O)C3)CCC[C@]12C | – | Active | Active | – |
| CC(C)(O)CCC[C@@H](C/C=C\C(O)(C(F)(F)F)C(F)(F)F)[C@H]1CC[C@H]2/C(=C/C=C3C[C@@H](O)C[C@H](O)C3)CCC[C@]12C | – | Active | Active | – |
| C=C1/C(=C\C=C2/CCC[C@]3(C)[C@@H]([C@H](C/C=C\C(O)(C(F)(F)F)C(F)(F)F)CCCC(C)(C)O)CC[C@@H]23)C[C@@H](O)C[C@@H]1F | – | Active | Active | – |
| CC(C)(O)CCC[C@H](CC#CC(O)(C(F)(F)F)C(F)(F)F)[C@H]1CC[C@H]2/C(=C/C=C3C[C@@H](O)C[C@H](O)C3)CCC[C@]12C | – | Active | Active | – |
| [2H]C([2H])([2H])C(O)(CCC[C@@H](C/C=C\C(O)(C(F)(F)F)C(F)(F)F)[C@H]1CC[C@H]2/C(=C/C=C3C[C@@H](O)C[C@H](O)C3)CCC[C@]12C)C([2H])([2H])[2H] | 3.2 nM | – | – | – |
| C=C1/C(=C\C=C2/CCC[C@]3(C)[C@@H]([C@H](C/C=C\C(O)(C(F)(F)F)C(F)(F)F)CCCC(C)(C)O)CC[C@@H]23)C[C@@H](O)C[C@@H]1O | – | Active | Active | – |
| [2H]C([2H])([2H])C(O)(CCC[C@H](C/C=C\C(O)(C(F)(F)F)C(F)(F)F)[C@H]1CC[C@H]2/C(=C/C=C3/C[C@@H](O)C[C@H](O)C3=C)CCC[C@]12C)C([2H])([2H])[2H] | 0.56 nM | – | – | – |
| [2H]C([2H])([2H])C(O)(CCC[C@@H](CC#CC(O)(C(F)(F)F)C(F)(F)F)[C@H]1CC[C@H]2/C(=C/C=C3/C[C@@H](O)C[C@H](O)C3=C)CCC[C@]12C)C([2H])([2H])[2H] | 0.062 nM | – | – | – |
| C=C1/C(=C\C=C2/CCC[C@]3(C)[C@@H]([C@H](CC#CC(O)(C(F)(F)F)C(F)(F)F)CCCC(C)(C)O)CC[C@@H]23)C[C@@H](O)C[C@@H]1F | – | Active | Active | – |
| [2H]C([2H])([2H])C(O)(CCC[C@@H](CC#CC(O)(C(F)(F)F)C(F)(F)F)[C@H]1CC[C@H]2/C(=C/C=C3C[C@@H](O)C[C@H](O)C3)CCC[C@]12C)C([2H])([2H])[2H] | 0.12 nM | – | – | – |
| C=C1/C(=C\C=C2/CCC[C@]3(C)[C@@H]([C@@H](C/C=C\C(O)(C(F)(F)F)C(F)(F)F)CCCC(C)(C)O)CC[C@@H]23)C[C@@H](O)C[C@@H]1F | – | Active | Active | – |
